High-throughput results (PubChem)
RGS4-Gao reg = human RGS4-Galphao interaction regulation. Multiplexed bead flow cytometry, RGS4-Galphao binding; actives lie on both sides. hit rate 0.33% among 220,000. AID 1415. P09471. binding response (% of control), % at 10 µM; in the data active = binding response below about 49% or above about 150%; inactive = in between;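 also: fluorescent Galphao activated with aluminum fluoride binding bead-coupled RGS4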
Target sequence (P09471 whole entry, looked up): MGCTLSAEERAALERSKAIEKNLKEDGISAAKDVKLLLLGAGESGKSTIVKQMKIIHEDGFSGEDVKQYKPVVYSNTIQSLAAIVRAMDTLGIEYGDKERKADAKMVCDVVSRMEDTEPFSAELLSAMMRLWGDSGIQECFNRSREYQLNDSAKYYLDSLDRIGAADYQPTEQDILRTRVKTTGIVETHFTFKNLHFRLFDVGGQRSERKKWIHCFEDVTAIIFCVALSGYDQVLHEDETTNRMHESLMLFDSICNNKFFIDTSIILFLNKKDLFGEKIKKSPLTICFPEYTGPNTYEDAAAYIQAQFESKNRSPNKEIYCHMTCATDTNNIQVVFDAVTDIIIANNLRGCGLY
ABCG2 inh = blocks JC-1 efflux by human ABCG2 transporter | inhibition, % at 6.6 µM | IgMXP3 cells, flow cytometry | AID 1325 | Q9UNQ0 | hit rate 0.1% among 190,000;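 active = inhibition above 80%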
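test system = two drug-resistant human cell lines, ABCG2 and ABCB1 | amount = 3 million cells/mL final, two lines in 1:1 ratio | reagent = JC-1 transporter substrate | doses = one concentration, 6.6 µM final | incubation = 10 min at 25 °C | signal = flow cytometric JC-1 green MFI at 530 nm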
RGS8-Gao reg = human RGS8-Galphao interaction regulation; P09471; multiplexed bead flow cytometry, RGS8-Galphao binding; actives lie on both sides; response (percent of control binding), % at 10 µM; hit rate 0.34% among 220,000; AID 1423; in the data active = response below about 60% or above about 140%; inactive = in between;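 also: Galphao activated as the GDP aluminium fluoride complex binding bead-coupled RGS8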
ABCB1 block = inhibitors of human ABCB1 transporter, ABCG2 counter-screen; P08183; CCRF-Adr cells, JC-1 efflux, flow cytometry; inhibition, % at 6.6 µM; hit rate 0.067% among 190,000; AID 1326; in the data active = inhibition above about 40%;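 also: higher value means more JC-1 retained so stronger ABCB1 efflux block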
RGS16-Gao HTS = regulators of human RGS16-Galphao interaction; O15492+P09471; bead-based flow cytometry RGS16-Galphao binding, fluorescence; actives lie on both sides; binding response (% of control), % at 10 µM; hit rate 0.38% among 220,000; AID 1441;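 also: Galphao activated by GDP with aluminum fluoride before binding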
Target sequence (O15492 whole entry, looked up): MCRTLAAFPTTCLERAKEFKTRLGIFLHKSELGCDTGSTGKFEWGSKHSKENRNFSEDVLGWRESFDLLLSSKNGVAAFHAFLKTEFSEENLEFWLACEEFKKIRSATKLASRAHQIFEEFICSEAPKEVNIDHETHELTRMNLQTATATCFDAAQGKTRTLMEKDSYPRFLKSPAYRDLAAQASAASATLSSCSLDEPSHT
Target sequence (P09471 whole entry, looked up): as the sequence (P09471 whole entry, looked up) above
RGS7-Gao reg = modulates binding of RGS7 to human Galphao. P09471. binding response (% of control), % at 10 µM. Multiplexed bead flow cytometry; actives lie on both sides. hit rate 0.35% among 220,000; in the data active = binding response below about 49% or above about 150%; inconclusive = no clear call, values can overlap the other calls; inactive = in between;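 also: fluorescent Galphao held in activated GDP-AlF4 state binding bead-coupled RGS7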
RGS4-Gao HTS = RGS4-Galphao interaction regulator (human). shares compounds with RGS16-Gao HTS. multiplexed bead flow cytometry, RGS–Galpha-o binding. RGS4–Galpha-o binding response, % at 10 µM. hit rate 99% among 1,600. AID 1504;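 also: fluorescently labeled Galpha-o bound to GDP with aluminium fluoride binding biotinylated RGS beads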
Biotin-avidin = counter-screen: compounds disrupting biotin binding to avidin beads. shares compounds with RGS16-Gao HTS. streptavidin beads, fluorescein-biotin binding, flow cytometry. inhibition, % at 10 µM. 1,700 tested, under 10 active;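 active = inhibition above 50%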;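 also: median green fluorescence of gated singlet beads compared with DMSO control wells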
RGS8-Gao single = RGS8-Galphao interaction regulation, single point confirmation. bead-based flow cytometry RGS8-Galphao binding, fluorescence; actives lie on both sides. binding response (% of control), % at 10 µM. shares compounds with RGS16-Gao HTS. hit rate 3% among 1,700; in the data active = binding response below about 72% or above about 130%; inactive = in between;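 also: Galphao activated as GDP AlF4 complex before binding bead RGS8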
RGS7-Gao single = RGS7-Galphao interaction regulation, single point confirmation. shares compounds with RGS16-Gao HTS. bead-based flow cytometry RGS7-Galphao binding; actives lie on both sides. response (percent of control binding), % at 10 µM. hit rate 7.8% among 1,700; in the data active = response below about 75% or above about 130%; inactive = in between;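 also: fluorescent Galphao activated with GDP and aluminum fluoride binding bead-coupled RGS7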
RGS16-Gao conf = RGS16-Galphao interaction regulation, single point confirmation; response (% of control binding), % at 10 µM; shares compounds with RGS16-Gao HTS; hit rate 4% among 1,700; bead-based flow cytometry, RGS16-Galphao binding; actives lie on both sides; in the data active = response below about 74% or above about 130%; inactive = in between;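 also: Galphao activated as the GDP aluminium fluoride complex binding bead-coupled RGS16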
RGS4-Gao confirm = confirmation of regulators of human RGS4-Galphao interaction; shares compounds with RGS16-Gao HTS; RGS4-Galphao binding, multiplexed bead flow cytometry; actives lie on both sides; binding response (% of control), % at 10 µM; hit rate 4% among 1,700; in the data active = binding response below about 74% or above about 130%; inactive = in between
RGS19-Gao single = RGS19-Galphao interaction regulation, single point confirmation | response (percent of control binding), % at 10 µM | AID 1841 | bead-based flow cytometry RGS19-Galphao binding; actives lie on both sides | hit rate 5% among 1,700 | shares compounds with RGS16-Gao HTS; in the data active = response below about 50% or above about 160%; inactive = in between
Of the large screens only hits and unclear results are named; the others gave an inactive call (follow-up assays come after a bar, where shown); ! = a repeat was not active; [ ] = remark or other dose. Most compounds without a hit are left out; they make up all but 0.9% or so of the library. Unless noted, no rule for the calls is given here.

Cc1cc(C(=O)CSc2nnc(-c3cccnc3)n2-c2ccccc2F)c(C)n1C	RGS4-Gao reg 6.8!, RGS8-Gao reg 10.7!, RGS16-Gao HTS -0.8!, RGS7-Gao reg 5.0! | Biotin-avidin inactive | RGS8-Gao single inactive | RGS7-Gao single inactive | RGS16-Gao conf inactive | RGS4-Gao confirm inactive | RGS19-Gao single inactive
Cc1cc(NC(=O)C2CCC2)n(-c2ccccn2)n1	RGS4-Gao reg 8.2, RGS8-Gao reg 14, RGS16-Gao HTS 3.5, RGS7-Gao reg 6.5 | Biotin-avidin inactive | RGS8-Gao single inactive | RGS7-Gao single inactive | RGS16-Gao conf inactive | RGS4-Gao confirm inactive | RGS19-Gao single inactive
Cn1c2c(c(=O)n(C)c1=O)CN(Cc1ccc(F)cc1)CN2	none
C/C(=N/NC(=O)c1cc(O)c(O)c(O)c1)c1ccc([N+](=O)[O-])cc1	RGS4-Gao reg 21, RGS8-Gao reg 8.8, RGS16-Gao HTS -2.4, RGS7-Gao reg 6.2 | Biotin-avidin inactive | RGS8-Gao single inactive | RGS7-Gao single inactive | RGS16-Gao conf inactive | RGS4-Gao confirm inactive | RGS19-Gao single inactive
Fc1ccc(-n2nnc(-c3cccnc3)n2)cc1	none
NC1=NC2(CCCC2)N=C(Nc2ccccc2)N1	RGS7-Gao reg inconclusive (no result: ABCG2 inh, ABCB1 block)
CSc1nc(N)nc(C2CC2)n1	RGS7-Gao reg inconclusive (no result: ABCG2 inh, ABCB1 block) | Biotin-avidin inactive | RGS8-Gao single inactive | RGS7-Gao single inactive | RGS16-Gao conf inactive | RGS4-Gao confirm inactive | RGS19-Gao single inactive
C/C(=N\NC(=O)c1cc(C(C)C)[nH]n1)c1ccco1	RGS16-Gao HTS 190[activator] | RGS4-Gao HTS 102 | Biotin-avidin inactive | RGS8-Gao single inactive | RGS7-Gao single inactive | RGS16-Gao conf inactive | RGS4-Gao confirm inactive | RGS19-Gao single inactive
CCOc1cc(C(=S)N2CCCCC2)ccc1OCC(=O)NCc1ccccc1	none
COc1ccc(C(=O)N/N=C/c2ccccn2)cc1OC	none
CCNc1ccc(S(=O)(=O)N(C)C)cc1NCC(=O)Nc1ccc(F)c(Cl)c1	RGS16-Gao HTS 24.5 | RGS4-Gao HTS 105.7 | Biotin-avidin inactive | RGS8-Gao single inactive | RGS7-Gao single inactive | RGS16-Gao conf inactive | RGS4-Gao confirm inactive | RGS19-Gao single inactive
Cc1cc(NC(=O)CSc2nnc(C3CC3)n2N)c([N+](=O)[O-])cc1C	none
Cc1ccc(C(C(=O)NC(C)(C)C)N(Cc2ccccc2)C(=O)c2snc(C(N)=O)c2N)o1 (configuration not stated)	RGS7-Gao reg 161[activator] | RGS4-Gao HTS 110 | Biotin-avidin inactive | RGS8-Gao single inactive | RGS7-Gao single inactive | RGS16-Gao conf inactive | RGS4-Gao confirm inactive | RGS19-Gao single inactive
CCOC(=O)C1C(=O)C(C(C)=O)C(=O)CC1CC(C)SCC (configuration not stated)	none
Cc1cc(NC(=O)c2ccc(C)s2)n(-c2nc3ccccc3[nH]2)n1	RGS4-Gao reg 14, RGS8-Gao reg 12, RGS16-Gao HTS 0.3, RGS7-Gao reg 13 | Biotin-avidin inactive | RGS8-Gao single inactive | RGS7-Gao single inactive | RGS16-Gao conf inactive | RGS4-Gao confirm inactive | RGS19-Gao single inactive
O=C(c1ccccc1)C1CCN(c2ncccc2[N+](=O)[O-])CC1	RGS7-Gao reg inconclusive (no result: ABCG2 inh, ABCB1 block)
CNc1ccc(Br)cc1C(O)c1ccccc1 (configuration not stated)	RGS7-Gao reg inconclusive (no result: ABCG2 inh, ABCB1 block)
CC1CCN(c2ccc(C(=O)NCc3ccco3)cc2[N+](=O)[O-])CC1	none
COc1cc(C(=O)NCCc2ccc(S(=O)(=O)N3CCCC3)cc2)cc(OC)c1OC	none
Cc1ccc(S(=O)(=O)/N=C2/C=C(Sc3ncn[nH]3)C(=O)c3ccccc32)cc1	RGS16-Gao HTS 15.2 | RGS4-Gao HTS 86.5
CCCN(CCC)c1nc(N(CCC)CCC)[nH]c(=O)n1	RGS4-Gao reg 16, RGS8-Gao reg 20, RGS16-Gao HTS 9.2, RGS7-Gao reg 5.2 | Biotin-avidin inactive | RGS8-Gao single inactive | RGS7-Gao single inactive | RGS16-Gao conf inactive | RGS4-Gao confirm inactive | RGS19-Gao single inactive
Cc1ccc(NC(=O)C(Nc2cccc(C)c2)c2ccccc2)cc1 (configuration not stated)	none
CC1C=CCC2C(=O)N(c3cc(Cl)ccc3O)C(=O)C12 (configuration not stated)	none
O=C(COc1ccc(C(=S)N2CCOCC2)cc1)N1CCCC1	none
COc1cccc(N2CCN(C(=O)C3CCN(S(=O)(=O)c4cccs4)CC3)CC2)c1	none
CC1CCCCN1CCCNC(=O)c1cc(Br)c(Br)[nH]1 (configuration not stated)	none
Cc1cc(C)c(NS(=O)(=O)c2ccc(NC(=O)/C=C/C(=O)O)cc2)c(C)c1	RGS4-Gao reg 9.7, RGS8-Gao reg 12.0, RGS16-Gao HTS 1.1, RGS7-Gao reg -0.2 | Biotin-avidin inactive | RGS8-Gao single inactive | RGS7-Gao single inactive | RGS16-Gao conf inactive | RGS4-Gao confirm inactive | RGS19-Gao single inactive
C/C(=N\NC(=O)c1ccc([N+](=O)[O-])cc1)c1c(O)cc(C)oc1=O	none
CCCCn1c(SCC(=O)Nc2nnc(C)s2)nnc1-c1ccncc1	none
COc1ccccc1OCC(=O)Nc1sc2c(c1C(=O)NCC1CCCO1)CCC2 (configuration not stated)	none
CCCN(CCC)c1nc(C#N)nc(N(CCC)CCC)n1	RGS8-Gao reg 48 | RGS4-Gao HTS 96 | Biotin-avidin inactive | RGS8-Gao single inactive | RGS7-Gao single inactive | RGS16-Gao conf inactive | RGS4-Gao confirm inactive | RGS19-Gao single inactive
CCCCNC(=O)C(Sc1ccccc1)c1ccccc1 (configuration not stated)	none
